Data on 20 compounds can be found in ChEMBL document CHEMBL1138787, “Synthesis and evaluation of nitrofuranylamides as novel antituberculosis agents” (J Med Chem, 2004).

Structures are written as SMILES.

The term IC50 denotes the concentration that gives 50% inhibition.

System in the first series: not listed separately
Kind of series: The protein binding is expressed as percent bound as determined by VolSurf. The series is classed as ADME. As to conditions: read-out: Protein binding (converted).
Regarding `COc1ccc(N(C)C(=O)c2ccc([N+](=O)[O-])o2)cc1`, the fraction unbound is 0.395.

Turning to `O=C(Nc1cccc(F)c1)c1ccc([N+](=O)[O-])o1`, the fraction unbound was 0.334.

Take `COc1cc(CNC(=O)c2ccc([N+](=O)[O-])o2)cc(OC)c1OC`: the fraction unbound is 0.344.

As for `COc1ccc(CNC(=O)c2ccc([N+](=O)[O-])o2)cc1`, the fraction unbound is 0.347.

As to `O=C(Nc1cccc(Br)c1)c1ccc([N+](=O)[O-])o1`, the fraction unbound was 0.311.

`N#Cc1ccc(NC(=O)c2ccc([N+](=O)[O-])o2)cc1`: the fraction unbound was 0.249.

Regarding `C[C@H](NC(=O)c1ccc([N+](=O)[O-])o1)c1ccccc1`, the fraction unbound is 0.259.

For the compound `O=C(Nc1ccccc1)c1ccc([N+](=O)[O-])o1`, the fraction unbound was 0.325.

Consider `O=C(Nc1ccncc1)c1ccc([N+](=O)[O-])o1`, for which the fraction unbound was 0.446.

Turning to `C[C@@H](NC(=O)c1ccc([N+](=O)[O-])o1)c1ccccc1`, the fraction unbound is 0.289.

`O=C(c1ccc([N+](=O)[O-])o1)N1CCc2ccccc21`: the fraction unbound was 0.25.

Regarding `COc1ccc(CNC(=O)c2ccc([N+](=O)[O-])o2)c(OC)c1`, the fraction unbound was 0.409.

For `O=C(Nc1cnccn1)c1ccc([N+](=O)[O-])o1`, the fraction unbound was 0.528.

`O=C(Nc1cccc(O)c1)c1ccc([N+](=O)[O-])o1`: the fraction unbound was 0.391.

With `COc1cc(NC(=O)c2ccc([N+](=O)[O-])o2)ncn1`, the fraction unbound is 0.469.

Turning to `COc1ccccc1CNC(=O)c1ccc([N+](=O)[O-])o1`, the fraction unbound was 0.335.

As to `O=C(NCCc1ccccc1)c1ccc([N+](=O)[O-])o1`, the fraction unbound was 0.246.

The subject of the next series is Mycobacterium tuberculosis. Description: Viable Mycobacterium tuberculosis in spleen of infected Mice after an 8-day drug treatment; Dose is 300 mg/kg. The series is classed as functional.
Conditions: not given
Put shortly:
(§1)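 C57BL/6 interferon-γ gene-depleted (GKO) mice infected by low-dose aerosol. Eight daily treatments started 18 days postinfection. At day 28, lung and spleen homogenates serially diluted onto Middlebrook 7H11 agar and incubated 4 weeks at 37 °C. CFU log-transformed and reported ±SEM; one-way Dunnett multiple-comparison ANOVA, significance at 95% confidence.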
On to `O=C(Nc1cccc(Cl)c1)c1ccc([N+](=O)[O-])o1`, for which the Activity turned out to be 7.3 log CFU.

Turning to `O=C(Nc1cccc(F)c1)c1ccc([N+](=O)[O-])o1`, the Activity is given as 7 log CFU.

Another series deals with Vero. Description: Selectivity is the ratio of cytotoxicity compared to TBMIC.
Conditions: not given
Format: functional. Put shortly: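 Ratio of VERO cell toxicity IC50 to M. tuberculosis H37Ra MIC. VERO monolayers were exposed to 3-fold compound dilutions for 72 h, and viability was read by tetrazolium reduction at 490 nm, with untreated and SDS-lysed cells as 0% and 100%. MIC was by microbroth dilution in 7H9 (OD650 0.01 inoculum), 37 °C for 8 days, with visual 90% growth inhibition.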
As to `O=C(Nc1cccc(Cl)c1)c1ccc([N+](=O)[O-])o1`, the Selectivity index is 8.6.

Turning to `COc1ccc(N(C)C(=O)c2ccc([N+](=O)[O-])o2)cc1`, the Selectivity index was determined as 4.

Take `O=C(Nc1cccc(F)c1)c1ccc([N+](=O)[O-])o1`: the Selectivity index is reported as 11.6.

With `COc1cc(CNC(=O)c2ccc([N+](=O)[O-])o2)cc(OC)c1OC`, the Selectivity index was 29.5.

As to `COc1ccc(CNC(=O)c2ccc([N+](=O)[O-])o2)cc1`, the Selectivity index came to 163.6.

Regarding `O=C(Nc1cccc(Br)c1)c1ccc([N+](=O)[O-])o1`, the Selectivity index was determined as 9.6.

As for `N#Cc1ccc(NC(=O)c2ccc([N+](=O)[O-])o2)cc1`, the Selectivity index worked out at 4.4.

For `C[C@H](NC(=O)c1ccc([N+](=O)[O-])o1)c1ccccc1`, the Selectivity index was 16.

Regarding `O=C(Nc1ccccc1)c1ccc([N+](=O)[O-])o1`, the Selectivity index is on record as 2.7.

Consider `O=C(Nc1ccncc1)c1ccc([N+](=O)[O-])o1`, for which the Selectivity index is listed as 2.2.

On to `C[C@@H](NC(=O)c1ccc([N+](=O)[O-])o1)c1ccccc1`, for which the Selectivity index is listed as 7.6.

As for `O=C(c1ccc([N+](=O)[O-])o1)N1CCc2ccccc21`, the Selectivity index is reported as 9.9.

On to `COc1ccc(CNC(=O)c2ccc([N+](=O)[O-])o2)c(OC)c1`, for which the Selectivity index stood at 13.5.

For `O=C(Nc1cccc(O)c1)c1ccc([N+](=O)[O-])o1`, the Selectivity index was found to be 7.8.

As to `O=C(NCCc1ccccc1)c1ccc([N+](=O)[O-])o1`, the Selectivity index was found to be 15.7.

The subject of the next series is Mycobacterium tuberculosis. Description: Activity against Mycobacterium tuberculosis H37Ra.
Conditions: not given
The series is classed as functional. A digest of the protocol:
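Microbroth dilution in microtiter plates. H37Ra grown in Middlebrook 7H9 to OD650 0.4-0.6, then diluted to OD650 0.01. 100 µL of cells added to serial compound dilutions and incubated 37 °C for 8 days, growth read visually. MIC90 taken as wells with >90% growth inhibition; isoniazid positive control on every plate.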
Regarding `O=C(Nc1cccc(Cl)c1)c1ccc([N+](=O)[O-])o1`, the TBMIC was found to be 0.8 µg/mL.

Compound `O=C(NC12CC3CC(CC(C3)C1)C2)c1ccc([N+](=O)[O-])o1` yielded a TBMIC of 3.1 µg/mL.

Compound `COc1ccc(N(C)C(=O)c2ccc([N+](=O)[O-])o2)cc1` displayed a TBMIC of 6.25 µg/mL.

In the case of `O=C(Nc1cccc(F)c1)c1ccc([N+](=O)[O-])o1`, the TBMIC is 0.8 µg/mL.

`COc1cc(CNC(=O)c2ccc([N+](=O)[O-])o2)cc(OC)c1OC` gave a TBMIC of 0.8 µg/mL.

In turn, `COc1ccc(CNC(=O)c2ccc([N+](=O)[O-])o2)cc1` gave a TBMIC of 0.1 µg/mL.

The compound `O=C(Nc1cccc(Br)c1)c1ccc([N+](=O)[O-])o1` came in with a TBMIC of 0.6 µg/mL.

For `N#Cc1ccc(NC(=O)c2ccc([N+](=O)[O-])o2)cc1`, the TBMIC came out at 0.8 µg/mL.

As to `C[C@H](NC(=O)c1ccc([N+](=O)[O-])o1)c1ccccc1`, the TBMIC was determined as 1.6 µg/mL.

Regarding `O=C(Nc1ccccc1)c1ccc([N+](=O)[O-])o1`, the TBMIC came to 0.8 µg/mL.

The compound `O=C(Nc1ccncc1)c1ccc([N+](=O)[O-])o1` registered a TBMIC of 3.12 µg/mL.

As for `C[C@@H](NC(=O)c1ccc([N+](=O)[O-])o1)c1ccccc1`, the TBMIC is 3.1 µg/mL.

In the case of `O=C(c1ccc([N+](=O)[O-])o1)N1CCc2ccccc21`, the TBMIC turned out to be 0.8 µg/mL.

For the compound `COc1ccc(CNC(=O)c2ccc([N+](=O)[O-])o2)c(OC)c1`, the TBMIC was 0.4 µg/mL.

Take `O=C(Nc1cnccn1)c1ccc([N+](=O)[O-])o1`: the TBMIC was found to be 6.25 µg/mL.

For the compound `O=C(Nc1cccc(O)c1)c1ccc([N+](=O)[O-])o1`, the TBMIC is 1.6 µg/mL.

Turning to `COc1cc(NC(=O)c2ccc([N+](=O)[O-])o2)ncn1`, the TBMIC came out at 1.6 µg/mL.

Regarding `COc1ccccc1CNC(=O)c1ccc([N+](=O)[O-])o1`, the TBMIC came to 1.6 µg/mL.

Consider `O=C(NCCc1ccccc1)c1ccc([N+](=O)[O-])o1`, for which the TBMIC was 1.6 µg/mL.

A further series deals with Mycobacterium tuberculosis. Description: Viable Mycobacterium tuberculosis in lungs of infected Mice after an 8-day drug treatment; Dose is 300 mg/kg. The series is classed as functional, Lung.
Conditions: not given
A digest of the protocol: as §1
As to `O=C(Nc1cccc(Cl)c1)c1ccc([N+](=O)[O-])o1`, the Activity amounted to 8.3 log CFU.

The compound `O=C(Nc1cccc(F)c1)c1ccc([N+](=O)[O-])o1` registered an Activity of 8.4 log CFU.

For a further series, the target named is UDP-galactopyranose mutase (Mycobacterium tuberculosis, UniProt P9WIQ1). Description: Inhibition of Mycobacterium tuberculosis UDP-galactose mutase expressed in Escherichia coli UDP-6 [3H]- Galf. On the set-up: species or system H37Rv.
Chain of UDP-galactopyranose mutase (P9WIQ1 whole entry): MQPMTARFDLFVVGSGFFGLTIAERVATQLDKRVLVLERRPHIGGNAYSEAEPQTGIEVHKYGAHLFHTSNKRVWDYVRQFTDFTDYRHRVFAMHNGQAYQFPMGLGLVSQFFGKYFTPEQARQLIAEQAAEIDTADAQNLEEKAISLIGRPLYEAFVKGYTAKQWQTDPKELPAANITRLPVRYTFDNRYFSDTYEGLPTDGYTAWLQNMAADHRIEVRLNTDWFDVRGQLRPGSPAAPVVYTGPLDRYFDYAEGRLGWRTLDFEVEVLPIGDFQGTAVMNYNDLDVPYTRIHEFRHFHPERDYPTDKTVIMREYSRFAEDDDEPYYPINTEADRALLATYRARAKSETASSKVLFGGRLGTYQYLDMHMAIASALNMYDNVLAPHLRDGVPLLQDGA
Conditions: not given
A digest of the protocol:
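Reverse-direction radiometric Glf assay on crude soluble enzyme extract, preactivated 30 min at 37 °C in 25 mM MOPS with NADH and FAD. Each 25 µL well held MOPS pH 7.2, MgCl2, NADH, FAD, 2.3 µg protein, 20 pmol UDP-6-[3H]Galf and 1 µL DMSO. Inhibitors at 100-6.3 µM; reaction 5-20 min. Conversion read by HPLC or periodate filter-plate counting; IC50 calculated.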
For `O=C(Nc1cccc(Cl)c1)c1ccc([N+](=O)[O-])o1`, the midpoint of inhibition, the IC50, lay at 56.3 µM.

Turning to `O=C(NC12CC3CC(CC(C3)C1)C2)c1ccc([N+](=O)[O-])o1`, half-maximal inhibition (IC50) was put at 169 µM.

`COc1ccc(N(C)C(=O)c2ccc([N+](=O)[O-])o2)cc1` showed an IC50 of 500 µM.

In turn, `O=C(Nc1cccc(F)c1)c1ccc([N+](=O)[O-])o1` gave a half-inhibitory concentration (IC50) of 112 µM.

For the compound `COc1cc(CNC(=O)c2ccc([N+](=O)[O-])o2)cc(OC)c1OC`, the IC50 is 184 µM.

`COc1ccc(CNC(=O)c2ccc([N+](=O)[O-])o2)cc1`: it took 416 µM to reach half-maximal inhibition (IC50).

In the case of `O=C(Nc1cccc(Br)c1)c1ccc([N+](=O)[O-])o1`, the concentration for half-maximal inhibition (IC50) was 35.4 µM.

The compound `N#Cc1ccc(NC(=O)c2ccc([N+](=O)[O-])o2)cc1` gave an IC50 of 393 µM.

Turning to `C[C@H](NC(=O)c1ccc([N+](=O)[O-])o1)c1ccccc1`, the concentration for half-maximal inhibition (IC50) is 146 µM.

Consider `O=C(Nc1ccccc1)c1ccc([N+](=O)[O-])o1`, for which half-maximal inhibition (IC50) was put at 94.7 µM.

For `O=C(Nc1ccncc1)c1ccc([N+](=O)[O-])o1`, the midpoint of inhibition, the IC50, lay at 184 µM.

With `C[C@@H](NC(=O)c1ccc([N+](=O)[O-])o1)c1ccccc1`, the midpoint of inhibition, the IC50, lay at 150 µM.

`COc1ccc(CNC(=O)c2ccc([N+](=O)[O-])o2)c(OC)c1` gave an IC50 of 111 µM.

`O=C(Nc1cnccn1)c1ccc([N+](=O)[O-])o1` gave a concentration for half-maximal inhibition (IC50) of 692 µM.

`O=C(Nc1cccc(O)c1)c1ccc([N+](=O)[O-])o1`: the IC50 was 314 µM.

In turn, `O=C(NC1CCCc2ccccc21)c1ccc([N+](=O)[O-])o1` (stereo not drawn) had a half-inhibitory concentration (IC50) of 112 µM.

Regarding `COc1ccccc1CNC(=O)c1ccc([N+](=O)[O-])o1`, inhibition was half-maximal at 358 µM (IC50).

The compound `O=C(NCCc1ccccc1)c1ccc([N+](=O)[O-])o1` gave an IC50 of 315 µM.
